Data set [1] deals with T1, MBP (Escherichia coli, UniProt P0AEX9). Briefly: DSF thermal stability of MBP with ligands. To be noted: 1 µM MBP, 1mM ligand. Format: binding, E. coli.
Data set [2] deals with E. coli MBP. The following applies: MBP ligand; cited from earlier work.
Data set [3] concerns the target T1, MBP. Briefly: CARS with MBP, SO fluorescence, 96-well. The class given is binding, E. coli. The following applies: for Change in SO fluorescence in the presence of MBP: negative controls, 0–1 mM.
The target in data set [4] is T2, myoc-OLF (Homo sapiens, UniProt Q99972).
T2 sequence (Q99972 244-503 limits assumed): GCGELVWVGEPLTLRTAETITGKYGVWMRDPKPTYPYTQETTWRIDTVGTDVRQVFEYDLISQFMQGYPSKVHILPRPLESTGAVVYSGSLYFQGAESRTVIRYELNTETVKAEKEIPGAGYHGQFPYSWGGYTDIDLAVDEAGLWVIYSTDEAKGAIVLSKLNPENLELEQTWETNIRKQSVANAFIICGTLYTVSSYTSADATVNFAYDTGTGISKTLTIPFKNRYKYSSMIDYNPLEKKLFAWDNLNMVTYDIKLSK
Briefly: myoc-OLF amyloid fibrillization assay. Format: biochemical. To be noted: for myoc-OLF fibrillization (ThT fluorescence): ~3 d, 96-well format; for Fibrils/deposits by AFM: after fibrillization assay.

Data set [5] relates to HEK-cell line stably expressing I477N-mutant myocilin. Briefly: Mutant myocilin cellular secretion assay. Format: cell-based. To be noted: 20, 100, 200 µM compound, 24 h, immunoblotting of media. On the technique in general: In western blotting, separated proteins are transferred to a membrane and probed.
Data set [6] has the same test system. As to the kind of experiment: Cellular toxicity profile. The class given is cell-based. The following applies: up to 200 µM.
The nature of data set [7]: Solubility in cell media. The class given is physicochemical. The following applies: addition to cell media.
Data set [8] addresses T2, myoc-OLF. Briefly: Differential scanning fluorimetry. Format: binding. The following applies: DSF; hits at concentrations used for screening.
The target of data set [9] is T2, myoc-OLF. As to the kind of experiment: SPR binding to immobilized myoc-OLF. To be noted: for Binding mode by SPR: sensorgram inspection. A general note: In SPR one partner is held on a chip, and binding of the other changes the refractive index at the surface.
A short description of data set [10]: Solubility behavior under SPR conditions. The class given is physicochemical.
Data set [11] deals with T2, myoc-OLF. As to the kind of experiment: CARS with myoc-OLF, TMAO dose-dependent SO fluorescence, 96-well. Format: binding. To be noted: 1 µM myoc-OLF, 0.6 M GdnHCl. Summed up: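 myoc-OLF was expressed as a Factor Xa-cleavable MBP fusion and purified. TMAO was titrated at 0−1 M, and protein was added last, just before fluorescence readings. The signal window was the SO fluorescence difference with versus without 1 M TMAO.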

[12] abbreviates: standard SPR conditions, 5% DMSO.
[13] abbreviates: standard SPR conditions, compounds dissolved in 5% DMSO.

We go through 19 compounds from PMC3944078 (ACS chemical biology, 2013).

Where two headings read alike, the source gives them in different places.

Regarding `OC[C@H]1O[C@H](O[C@H]2[C@H](O)[C@@H](O)C(O)O[C@@H]2CO)[C@H](O)[C@@H](O)[C@@H]1O` (mixture of isomers) [Maltose, maltose], the “Change in melting temperature (ITm)” value in data set [1] was 10 K. The Kd (in general, a measure of binding affinity in units of concentration) in data set [2] was 1 µM. Also, in [3] (at low micromolar concentrations, 2 µM MBP, 0.6 M GdnHCl), the “Decrease in SO fluorescence intensity” value was found to be 50%.

Take `O=c1cc(-c2ccccc2)oc2c(O)c(O)ccc12` [A1, 7,8-dihydroxyflavone]: the “myoc-OLF fibrillization (ThT fluorescence)” value (shortened to “myoc-OLF fibrillization”) in data set [4] is “dose-dependent decrease in myoc-OLF fibrilization”. In data set [5], the “Secretion of I477N-mutant myocilin” value is listed as “increased I477N-mutant myocilin secretion in a dose-dependent manner”. Also, the Cellular toxicity profile result in [6] is “adequate”. Besides, the “Solubility in cell media” value in data set [7] is “adequate solubility”.

Take `O=c1cc(-c2ccc(O)cc2)oc2cc(O)cc(O)c12` [Apigenin, 4’,5,7-trihydroxyflavone]: the ΔTm (in general, the shift of the melting midpoint relative to a reference) in [8] is −0.3 ± 0.2 °C. Moreover, in data set [4], the “Fibrils/deposits by AFM” value was “no fibrils apparent” and the “myoc-OLF fibrillization” value was “decreased myoc-OLF fibrillization in a dose-dependent manner”. In addition, the “Solubility in cell media” value in data set [7] was “precipitated upon addition to the cell media”.

As to `O=C(O)C1=CC(=C(c2ccc(O)c(C(=O)O)c2)c2ccc(O)c(C(=O)O)c2)C=CC1=O` [Aurintricarboxilic acid, Aurintricarboxylic acid], the ΔTm in [8] came out at 0.3 ± 0.2 °C. For the same compound, in data set [4], the “Fibrils/deposits by AFM” value was “high levels of deposits similar to vehicle control” and the “myoc-OLF fibrillization” value is “increase in ThT fluorescence”. In [9], the Kd was determined as 17.1 ± 9.6 µM.

As for `O=C1Nc2ccccc2C1=Cc1cc(Br)c(O)c(Br)c1` [G5], the “myoc-OLF fibrillization” value in data set [4] is “potent fibril inhibition”. Moreover, the “Secretion of I477N-mutant myocilin” value in data set [5] is on record as “increased I477N-mutant myocilin secretion in a dose-dependent manner”. For the same compound, the Cellular toxicity profile result in data set [6] was “adequate”. The “Solubility in cell media” value in data set [7] is listed as “adequate solubility”.

With `O=C1Nc2ccc(I)cc2C1=Cc1cc(Br)c(O)c(Br)c1` [GW5074, 3-(3,5-dibromo-4-hydroxybenzylidine-5-iodo-1,3-dihydro-indol-2-one)], the ΔTm in [8] was found to be 0.2 ± 0.0 °C. For the same compound, in [4], the “Fibrils/deposits by AFM” value is listed as “no fibrils apparent” and the “myoc-OLF fibrillization” value is “decreased myoc-OLF fibrillization in a dose-dependent manner”. For the same compound, the Solubility behavior entry in [10] (setting [12]) is reported as “poor solubility behavior”. For the same compound, the “Solubility in cell media” value in data set [7] was “precipitated upon addition to the cell media”. For the same compound, the Kd in [9] (read-out: Kd from SPR, standard SPR conditions, compounds dissolved in 5% DMSO) worked out at 33.5 ± 20.9 µM.

Take `O=C(/C=C/c1ccc(O)cc1)c1ccc(O)cc1O` [Isoliquiritigenin]: the “Binding mode by SPR” value in [9] is on record as “bind non-specifically”. Besides, in [9] (setting [13]), the “Kd from SPR” value is “linear dose-response”.

As for `O=c1c(O)c(-c2ccc(O)cc2O)oc2cc(O)cc(O)c12` [Morin], the thermal shift (ΔTm) in data set [8] was −0.4 ± 0.4 °C. For the same compound, the Solubility behavior result in data set [10] (setting [12]) is “poor solubility behavior”. In addition, in data set [9], the “Binding mode by SPR” value is listed as “non-stoichiometric binders”. The “Kd from SPR” value in [9] (with surfactant P-20 in buffer solution) was “weak sigmoidal response ^c, ^d”.

Take `O=c1c(O)c(-c2cc(O)c(O)c(O)c2)oc2cc(O)cc(O)c12` [Myricetin]: the ΔTm in data set [8] came out at 1.7 ± 0.0 °C. Also, in data set [9], the “Binding mode by SPR” value was “bind non-specifically”. Also, in [9] (setting [13]), the “Kd from SPR” value was “linear dose-response”.

`O=C(Nc1ccc([N+](=O)[O-])cc1Cl)c1cc(Cl)ccc1O` [Niclosamide]: in data set [8], the ΔTm came out at 0.0 ± 0.2 °C. Also, in data set [10] (setting [12]), the Solubility behavior entry is recorded as “poor solubility behavior”. Further, the “Binding mode by SPR” value in data set [9] is “failed to elicit an interpretable response”. For the same compound, the “Kd from SPR” value in data set [9] (setting [13]) is “no detectable binding ^d”.

Take `O=S(=O)(F)Cc1ccccc1` [PMSF]: the “Change in SO fluorescence in the presence of MBP” value in data set [3] was “Neither”.

Turning to `O=C(CCc1ccc(O)cc1)c1c(O)cc(O)cc1O` [Phloretin], the ΔTm in data set [8] is 1.2 ± 0.0 °C. Moreover, in [9], the “Binding mode by SPR” value was “bind non-specifically”. Also, the “Kd from SPR” value in [9] (setting [13]) is given as “linear dose-response”.

`Oc1cc(O)cc(/C=C/c2ccc(O)c(O)c2)c1` [Piceatannol]: the thermal shift (ΔTm) in data set [8] was −0.4 ± 0.1 °C. Also, the “Binding mode by SPR” value in data set [9] is on record as “non-stoichiometric binders”. In addition, the “Kd from SPR” value in data set [9] (setting [13]) was “sigmoidal dose-response”.

For `CC(=O)c1c(O)c(C)c(O)c(Cc2c(O)c3c(c(C(=O)/C=C/c4ccccc4)c2O)OC(C)(C)C=C3)c1O` [Rottlerin], in [9], binding was characterised by a dissociation constant (Kd) of 30.1 ± 0.6 µM and the “Binding mode by SPR” value is given as “promiscuous binder”.

For the compound `C[N+](C)(C)[O-]` [TMAO, trimethylamine-N-oxide], the “Concentration by which the decrease in SO fluorescence levels off” value in [11] is listed as not above 1 M.

Regarding `CC(C)(C)c1cc(/C=C(\C#N)C(N)=S)cc(C(C)(C)C)c1O` [Tyrphostin AG 879], the shift in melting temperature (ΔTm) in data set [8] was −0.8 ± 0.0 °C. Further, the Solubility behavior entry in [10] is “poor solubility behavior”. Further, the equilibrium dissociation constant (Kd) in data set [9] (read-out: Kd from SPR, with surfactant P-20 in buffer solution) came to 38.6 ± 12.7 µM. Further, the “Binding stoichiometry from SPR” value in [9] (surfactant P-20 present in SPR buffer) was “stoichiometric binding”.

Regarding `NC(=O)CI` [iodoacetamide], the “Change in SO fluorescence in the presence of MBP” value in [3] is recorded as “Neither”.

For `OC[C@@H](O)[C@@H](O[C@H]1O[C@H](CO)[C@@H](O)[C@H](O)[C@H]1O)[C@H](O)[C@@H](O)CO` [maltitol], the “Change in melting temperature (ITm)” value in data set [1] worked out at 0.9 K. Also, in data set [2], the Kd is 50 µM. Moreover, the “Concentration by which a decrease in SO fluorescence was seen” value in [3] (2 µM MBP, 0.6 M GdnHCl) was ~ 10 µM.

As to `OC[C@H]1O[C@H](O[C@H]2[C@H](O)[C@@H](O)[C@@H](O[C@H]3[C@H](O)[C@@H](O)[C@@H](O[C@H]4[C@H](O)[C@@H](O)C(O)O[C@@H]4CO)O[C@@H]3CO)O[C@@H]2CO)[C@H](O)[C@@H](O)[C@@H]1O` (stereo partly drawn) [maltotetraose], the “Change in melting temperature (ITm)” value in data set [1] was 10 K.
